# Compounds with a hit are over-represented: about 3% of the library has one in this group of screens.
# aDG glyco up – increases alpha dystroglycan glycosylation; AID 624168; Pro5-aDG cells, alpha-DG glycosylation AlphaScreen (IIH6); 0% Pro5, 100% B10-LARGE cell signal; activation, % at 10 µM; 360,000 tested, 0.22% active;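 active means activation of at least 8% versus controls, or a plate z-score of at least 8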;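 further: Pro5 are CHO cells carrying HIG-tagged alpha-DG that lacks glycosylation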
# Hep lipid drop – hepatic lipid droplet formation modulation; inhibition, % at 6.5 µM; AID 1656; AML12 mouse hepatocytes, oleate lipid droplets, BODIPY imaging; 240,000 tested, 0.4% active;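 active means lipid droplet intensity inhibited by at least 50%, with more than 500 cells counted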
#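 Technique: fluorescence imaging, 20x objective, two fields per well / Assay system: AML12 hepatocytes (mouse) / Measure: % inhibition of lipid droplet signal / Doses: 6.5 µM single-point dosing / Incubation: overnight exposure / Reagent: 100 µM oleic acid challenge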
# GC-B act – GC-B (human) receptor activation. HEK293-GC-B cells, CNP EC30, cGMP TR-FRET; 0% at EC30 CNP, 100% saturating CNP. activation, % at 10 µM. 370,000 tested, 0.11% active;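 active means activation at 10 µM reaching about 35% in either raw or pattern-adjusted values, limit read from the data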
# Target sequence (P20594 whole entry, looked up): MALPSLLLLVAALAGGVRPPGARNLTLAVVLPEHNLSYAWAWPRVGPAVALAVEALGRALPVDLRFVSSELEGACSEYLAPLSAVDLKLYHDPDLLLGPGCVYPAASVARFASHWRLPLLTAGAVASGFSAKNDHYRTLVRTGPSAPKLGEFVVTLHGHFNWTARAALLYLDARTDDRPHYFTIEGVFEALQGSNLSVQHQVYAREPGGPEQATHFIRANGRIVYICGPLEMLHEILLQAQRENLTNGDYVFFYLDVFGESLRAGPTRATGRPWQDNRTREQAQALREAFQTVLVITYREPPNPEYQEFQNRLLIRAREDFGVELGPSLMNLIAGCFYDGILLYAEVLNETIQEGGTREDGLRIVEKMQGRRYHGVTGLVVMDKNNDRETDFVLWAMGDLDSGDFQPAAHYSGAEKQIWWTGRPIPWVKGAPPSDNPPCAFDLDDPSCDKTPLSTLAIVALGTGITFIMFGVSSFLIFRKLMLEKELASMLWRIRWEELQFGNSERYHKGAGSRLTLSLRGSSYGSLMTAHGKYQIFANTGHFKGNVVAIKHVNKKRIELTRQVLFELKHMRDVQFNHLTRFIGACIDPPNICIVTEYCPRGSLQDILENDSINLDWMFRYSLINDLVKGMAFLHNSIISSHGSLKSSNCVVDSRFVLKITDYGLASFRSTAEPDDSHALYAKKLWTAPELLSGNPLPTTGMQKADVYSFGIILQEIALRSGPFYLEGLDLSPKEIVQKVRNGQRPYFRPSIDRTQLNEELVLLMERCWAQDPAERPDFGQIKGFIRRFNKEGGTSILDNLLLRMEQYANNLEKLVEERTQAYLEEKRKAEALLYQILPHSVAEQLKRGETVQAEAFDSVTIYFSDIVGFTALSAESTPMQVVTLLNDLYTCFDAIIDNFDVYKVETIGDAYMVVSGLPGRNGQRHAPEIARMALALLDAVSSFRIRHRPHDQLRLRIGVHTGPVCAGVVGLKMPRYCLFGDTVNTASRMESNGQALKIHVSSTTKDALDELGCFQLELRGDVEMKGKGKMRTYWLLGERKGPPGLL
# GRIN3A LBD mod – modulates the human NR3A ligand-binding domain; NR3A LBD differential scanning fluorimetry, Tm shift; 0% = protein alone, 100% = glycine-bound protein; Tm shift relative to glycine control, % at 25 µM; 340,000 tested, 2.5% active; AID 1259313;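 active means melting temperature shift of at least 10% of the positive control shift, at one fixed dose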
# NPR1 activator – GC-A (human) enzyme activation. P16066. HEK293 GC-A cells, cGMP TR-FRET, EC30 ANP; 0% at EC30 ANP, 100% saturating ANP. activation, % at 10 µM. 370,000 tested, 0.14% active; in the data active means activation above about 40%
# JMJD2C inh – human JMJD2C demethylase inhibition. GST-JMJD2C(1-420) H3K9me3 demethylation, DELFIA europium. inhibition, % at 2.35 µM. Q9H3R0. 330,000 tested, 0.069% active;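 active means more than half of a compound's replicate wells show inhibition beyond 50%, single wells judged on their own value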;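 further: signal counts dimethyl H3K9 product captured on neutravidin plate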
# A number is an active result; – = inactive; · = no result given.
SMILES,aDG glyco up,Hep lipid drop,GC-B act,GRIN3A LBD mod,NPR1 activator,JMJD2C inh
CN1C/C(=C/c2ccccc2)N2C(=O)C[C@@H](c3ccccc3)N=C12,·,·,–,·,–,·
CC(=O)c1cc2c(cc1NC(=O)CN1Cc3ccccc3C1=O)OCO2,–,–,–,12,–,–
O=C(NCc1ccc(F)c(F)c1)C1C2C=CC3(CN(Cc4ccccc4)C(=O)C13)O2 (stereo unspecified),·,·,–,·,–,·
COc1cc(C2C3=C(CCCC3=O)Nc3[nH]n(-c4ccccc4)c(=O)c32)cc(OC)c1OC (stereo unspecified),–,–,–,–,–,–
N#Cc1cccc(NC(=O)c2ccc(S(=O)(=O)N3CCOCC3)cc2)c1,–,·,–,16.4,–,–
COc1ccc(NC(=S)Nc2cccc([N+](=O)[O-])c2)cc1,–,·,–,23,–,–
O=C1ON=C(c2ccccc2)/C1=C/c1ccc(O)c(O)c1,–,–,–,16,–,–
CCc1csc(CNC(=O)C2CCC(=O)N(Cc3cccc(F)c3)C2)n1 (stereo unspecified),–,–,–,13,–,–
CN1C(C)(C)CC(=NO)CC1(C)C,–,·,–,–,–,·
CCCCCCCCN1C(=O)[C@@H](CC(=O)N2CCOCC2)C[C@@]2(C(=O)OC)C1=C[C@H](C(C)(C)C)O[C@@H]2C,·,·,–,·,–,·
CCC(=O)Nc1ccc(C(=O)NNC(=O)c2ccc([N+](=O)[O-])cc2)cc1,–,–,–,–,–,–
CCOc1ccc(NC(=O)CN(C)C(=O)Cc2c[nH]c3ccccc23)cc1OCC,–,·,–,–,–,–
O=C(N[C@H](C(=O)N1CCC[C@H]1C(=O)NC1CCCC1)C1CCCCC1)C1CCCC1,·,·,–,·,–,·
COc1ccc([C@H]2OC(=O)C[C@H]2C(=O)N2CCN(C(=O)C3CCCO3)CC2)cc1OC (stereo partly specified),·,·,–,·,–,·
CCN(CC)C(=O)CSc1nc2c(sc(=S)n2-c2ccccc2)c(=O)n1-c1ccc(OC)cc1OC,–,–,–,11.6,–,–
COc1ccc(Cl)cc1N(CC(=O)Nc1ccccc1C(=O)NCc1ccco1)S(C)(=O)=O,–,–,–,–,–,–
O=C(Nc1ccc(NC(=O)c2cccs2)cc1)c1ccc2c(c1)OCO2,–,–,–,13.7,–,–
COc1ccc(Nc2nc(NCc3ccco3)nc(N/N=C/c3ccccc3F)n2)cc1,–,–,–,15.9,–,–
COc1cc(N/N=C(\C)c2ccc(N)cc2)nc(-c2ccccc2)n1,–,–,–,–,–,–
CC(=O)Nc1ccc(C(=O)Nc2ccc(S(=O)(=O)N3CCOCC3)cc2)cc1,–,–,–,31.4,–,–
Cc1sc2ncnc(SCC(=O)N3CCCC(C(F)(F)F)C3)c2c1C (stereo unspecified),–,–,–,–,–,–
Oc1ccc(-c2csc(Nc3ccccn3)n2)cc1O,–,–,–,33,–,–
COc1ccc(-c2noc(N(C)CC(=O)Nc3cccc(C(F)(F)F)c3)n2)cc1,–,·,–,10.1,–,–
Cc1ccc(-c2cc(C(=O)NCCCN3CCOCC3)c3ccc(Cl)c(C)c3n2)cc1,–,–,–,–,–,–
Cc1cc(N2CCCCC2)n2ncc(-c3ccccc3)c2n1,–,–,–,–,–,–
SMILES,aDG glyco up,Hep lipid drop,GC-B act,GRIN3A LBD mod,NPR1 activator,JMJD2C inh
COC(=O)C(C(=O)N1CCN(C)CC1)C1CCCCCC1 (stereo unspecified),–,–,–,13,–,·
COc1ccc(OCCCC(=O)Nc2cccc([N+](=O)[O-])c2)cc1,–,–,–,16,–,–
O=C(N[C@H](C(=O)N1CCC[C@H]1C(=O)NCc1ccccc1)C1CCCCC1)c1ccc(Cl)cc1Cl,·,·,–,·,–,·
CCCn1nc(C(=O)Nc2ccc(S(=O)(=O)Nc3nccs3)cc2)c2ccccc2c1=O,–,–,–,–,–,–
COc1ccccc1Nc1ccc(Nc2ccccc2OC)nn1,–,–,–,12,–,–
CCN(CC)c1ccc(C=NNC(=O)Cc2cc(=O)[nH][nH]2)c(O)c1,·,·,–,·,–,·
CC(C)(C)C(=O)/C=C/c1ccc(Oc2ccccc2)cc1,–,–,–,10.3,–,–
CCOC(=O)[C@@]12CCCC=C1N(CCc1ccc(Cl)cc1)C(=O)[C@H]2CC(=O)NCc1cccc(C(F)(F)F)c1,·,·,–,·,–,·
COC(=O)C[C@@H]1C[C@@H]2c3cc(NC(=O)NC4CCCCC4)ccc3O[C@@H]2[C@H](CO)O1,–,·,–,·,–,·
Cc1ccc(-c2nnn3c2nc(NCCc2ccc(S(N)(=O)=O)cc2)c2ccccc23)cc1,–,–,–,86,–,–
C/C(N)=C(/C#N)C(=O)CSc1nn(-c2ccc(Cl)cc2)c(=S)s1,–,–,–,13,–,–
COC(=O)[C@]12C[C@H](CC(=O)NCc3ccccc3)C(=O)N(Cc3ccc4c(c3)OCO4)C1=C[C@H](COCc1ccccc1)O[C@@H]2C,·,·,–,·,–,·
O=C(CSc1nnc(NC(=O)C2CCC2)s1)Nc1ccccc1,–,–,–,–,–,–
CCOC(=O)/C(=N\Nc1cc(C(F)(F)F)ccc1Cl)N(CC)CC,–,–,–,15.2,–,–
Cc1cc(/C=N/n2cnnc2)c(C)n1-c1ccc(OCc2ccccc2F)cc1,5.9,·,–,–,–,–
Cc1cc(C)cc(N(CC(=O)NC2CCC(C)CC2)S(=O)(=O)c2ccc(C(C)(C)C)cc2)c1 (stereo unspecified),·,·,–,·,–,·
CCOC(=O)Cn1ccc(NC(=O)COc2ccc(F)cc2F)n1,–,–,–,–,41,–
COc1ccc(-c2csc(Nc3ncccc3C)n2)cc1OC,–,–,–,–,–,–
COc1cccc(C2c3c(oc4ccc(Cl)cc4c3=O)C(=O)N2c2cc(C)on2)c1OC (stereo unspecified),–,·,–,11,–,–

# Screening results as filed in PubChem.
